In ChEMBL document CHEMBL4020830, “Design, Synthesis, and Evaluation of a Novel Series of Indole Sulfonamide Peroxisome Proliferator Activated Receptor (PPAR) α/γ/δ Triple Activators: Discovery of Lanifibranor, a New Antifibrotic Clinical Candidate” (J Med Chem, 2018):
Each block holds one molecule with its values, some of them ahead of it.

What was measured:
Rattus norvegicus [1] = experiment: Toxicity in Sprague-Dawley rat assessed as increase in plasma volume at 100 mg/kg for 4 weeks by evans blue dye based assay; assay type: organism-based; settings: in vivo, 672 h
How it was run: (§1)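 Sprague-Dawley rats were treated at 100 and 1000 mg/kg. Hematocrit and plasma volume were assessed after 4 weeks of treatment and heart weight after 6 weeks. Each was compared with the control group by one-way ANOVA followed by Dunnett's test.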

Rattus norvegicus [2] = experiment: Toxicity in Sprague-Dawley rat assessed as reduction in hematocrit level at 100 mg/kg for 4 weeks; assay type: organism-based; settings: in vivo, 672 h; how it was run: as §1
Rattus norvegicus [3] = experiment: Toxicity in Sprague-Dawley rat assessed as increase in heart weight at 100 mg/kg for 6 weeks; assay type: organism-based; settings: in vivo, 1008 h; how it was run: as §1
[4] = AUC (infinity) in C57Bl6 mouse at 10 mg/kg, po administered as single oral dose; assay type: ADME, organism-based; settings: in vivo
How it was run: (§2)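 Single oral dose of 10 mg/kg in methyl cellulose vehicle given to C57Bl6 mice. Plasma was sampled over a 24 h period. […]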

[5] = target: T1, Peroxisome proliferator-activated receptor alpha (Homo sapiens) (UniProt Q07869); experiment: Transactivation of human GAL4-fused PPARalpha LBD expressed in African green monkey COS7 cells co-expressing 5Gal4 pGL3 TK Luc after overnight incubation by luciferase reporter gene assay relative to fenofibric acid; assay type: cell-based
T1 sequence (whole entry): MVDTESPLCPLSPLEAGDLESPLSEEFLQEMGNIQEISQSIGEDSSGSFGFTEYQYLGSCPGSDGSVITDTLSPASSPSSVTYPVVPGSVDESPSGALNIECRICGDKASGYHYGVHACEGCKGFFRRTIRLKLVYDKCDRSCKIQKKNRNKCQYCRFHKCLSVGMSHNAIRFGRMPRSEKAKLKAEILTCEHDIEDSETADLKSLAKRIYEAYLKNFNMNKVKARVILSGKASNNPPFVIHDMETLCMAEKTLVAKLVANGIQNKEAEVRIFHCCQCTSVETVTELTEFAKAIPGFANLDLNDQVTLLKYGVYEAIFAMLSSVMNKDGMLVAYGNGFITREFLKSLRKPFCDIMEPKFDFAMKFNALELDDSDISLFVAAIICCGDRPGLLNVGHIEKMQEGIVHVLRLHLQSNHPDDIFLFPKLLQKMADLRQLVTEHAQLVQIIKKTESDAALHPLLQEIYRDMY
How it was run: (§3)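 Cell-based Gal-4 transactivation assay in COS-7 cells transfected with PPARα, PPARδ or PPARγ ligand-binding domain. EC50 and Emax were derived, with Emax as maximum activation in percent of control. EC50s are means of at least two independent experiments performed in triplicate.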

[6] = target: T2, Peroxisome proliferator-activated receptor gamma (Homo sapiens, UniProt P37231); experiment: Transactivation of human GAL4-fused PPARgamma LBD expressed in African green monkey COS7 cells co-expressing 5Gal4 pGL3 TK Luc after overnight incubation by luciferase reporter gene assay; assay type: cell-based; how it was run: as §3
T2 sequence (P37231 whole entry): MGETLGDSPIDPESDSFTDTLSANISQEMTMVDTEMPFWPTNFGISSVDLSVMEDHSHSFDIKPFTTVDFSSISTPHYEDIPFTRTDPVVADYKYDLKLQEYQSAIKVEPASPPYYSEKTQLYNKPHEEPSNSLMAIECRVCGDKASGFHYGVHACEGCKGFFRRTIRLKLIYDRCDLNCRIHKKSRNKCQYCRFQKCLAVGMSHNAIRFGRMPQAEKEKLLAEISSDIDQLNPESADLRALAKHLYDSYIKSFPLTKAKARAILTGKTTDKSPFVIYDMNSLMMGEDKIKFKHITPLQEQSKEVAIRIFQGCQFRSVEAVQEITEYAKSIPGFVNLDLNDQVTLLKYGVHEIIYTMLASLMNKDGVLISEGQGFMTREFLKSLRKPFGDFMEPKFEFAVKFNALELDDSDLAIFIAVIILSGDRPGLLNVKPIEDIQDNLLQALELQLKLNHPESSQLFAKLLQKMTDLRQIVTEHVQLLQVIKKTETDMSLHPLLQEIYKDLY

[7] = Cmax in C57Bl6 mouse at 10 mg/kg, po administered as single oral dose; assay type: ADME, organism-based; settings: in vivo; how it was run: as §2
[8] = target: T3, Peroxisome proliferator-activated receptor delta (Homo sapiens) (UniProt Q03181); experiment: Transactivation of human GAL4-fused PPARdelta LBD expressed in African green monkey COS7 cells co-expressing 5Gal4 pGL3 TK Luc after overnight incubation by luciferase reporter gene assay relative to GW501516; assay type: cell-based; how it was run: as §3
T3 sequence (whole entry): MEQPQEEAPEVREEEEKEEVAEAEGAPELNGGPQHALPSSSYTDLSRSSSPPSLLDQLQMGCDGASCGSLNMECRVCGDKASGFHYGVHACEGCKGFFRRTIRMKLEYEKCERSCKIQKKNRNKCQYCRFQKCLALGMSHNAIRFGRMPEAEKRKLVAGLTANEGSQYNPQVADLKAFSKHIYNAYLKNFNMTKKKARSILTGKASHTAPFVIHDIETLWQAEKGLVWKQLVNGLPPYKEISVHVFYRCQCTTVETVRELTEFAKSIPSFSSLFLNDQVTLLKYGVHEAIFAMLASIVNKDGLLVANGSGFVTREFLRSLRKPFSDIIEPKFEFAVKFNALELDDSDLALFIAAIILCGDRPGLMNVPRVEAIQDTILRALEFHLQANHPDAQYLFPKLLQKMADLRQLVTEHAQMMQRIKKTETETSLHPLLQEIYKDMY

[9] = target: T4, Peroxisome proliferator-activated receptor alpha (Homo sapiens, UniProt Q07869); experiment: Transactivation of human GAL4-fused PPARalpha LBD expressed in African green monkey COS7 cells co-expressing 5Gal4 pGL3 TK Luc after overnight incubation by luciferase reporter gene assay; assay type: cell-based; how it was run: as §3
T4 sequence (Q07869 whole entry): T1 sequence (whole entry)

[10] = Tmax in C57Bl6 mouse at 10 mg/kg, po administered as single oral dose; assay type: ADME, organism-based; settings: in vivo; how it was run: as §2
[11] = target: T5, Peroxisome proliferator-activated receptor gamma (Homo sapiens) (UniProt P37231); experiment: Transactivation of human GAL4-fused PPARgamma LBD expressed in African green monkey COS7 cells co-expressing 5Gal4 pGL3 TK Luc after overnight incubation by luciferase reporter gene assay relative to rosiglitazone; assay type: cell-based; how it was run: as §3
T5 sequence (whole entry): T2 sequence (P37231 whole entry)

[12] = target: T6, Peroxisome proliferator-activated receptor delta (Homo sapiens, UniProt Q03181); experiment: Transactivation of human GAL4-fused PPARdelta LBD expressed in African green monkey COS7 cells co-expressing 5Gal4 pGL3 TK Luc after overnight incubation by luciferase reporter gene assay; assay type: cell-based; how it was run: as §3
T6 sequence (Q03181 whole entry): T3 sequence (whole entry)

Rattus norvegicus [13] = experiment: Toxicity in Sprague-Dawley rat assessed as increase in plasma volume at 10 mg/kg for 4 weeks by evans blue dye based assay; assay type: organism-based; settings: in vivo, 672 h
Rattus norvegicus [14] = experiment: Toxicity in Sprague-Dawley rat assessed as increase in heart weight at 10 mg/kg for 6 weeks; assay type: organism-based; settings: in vivo, 1008 h
Rattus norvegicus [15] = experiment: Toxicity in Sprague-Dawley rat assessed as reduction in hematocrit level at 10 mg/kg for 4 weeks; assay type: organism-based; settings: in vivo, 672 h
Rattus norvegicus [16] = experiment: Toxicity in Sprague-Dawley rat assessed as increase in heart weight at 30 mg/kg for 6 weeks; assay type: organism-based; settings: in vivo, 1008 h

Compound: COc1ccc(OC(=O)N(CC(=O)O)Cc2ccc(OCCc3nc(-c4ccccc4)oc3C)cc2)cc1 [MURAGLITAZAR]
Activity (Rattus norvegicus [1]): Toxic
Activity (Rattus norvegicus [2]): Toxic
Activity (Rattus norvegicus [3]): Toxic

AUC(0-inf) [4]: 51100 ng·h/mL
Emax [5]: 51%
EC50 [6]: 284 nM
Cmax [7]: 11800 ng/mL
Emax [8]: 46%
EC50 [9]: 956 nM
Tmax [10]: 1 h
Emax [11]: 46%
EC50 [12]: 645 nM
Compound: O=C(O)CCCc1cc2cc(Cl)ccc2n1S(=O)(=O)c1ccccc1

Compound: CCO[C@@H](Cc1ccc(OCCc2ccc(OS(C)(=O)=O)cc2)cc1)C(=O)O [TESAGLITAZAR]
Activity (Rattus norvegicus [13]): Toxic
Activity (Rattus norvegicus [14]): Toxic
Activity (Rattus norvegicus [15]): Toxic

Compound: CN(CCOc1ccc(CC2SC(=O)NC2=O)cc1)c1ccccn1 (stereo unspecified) [ROSIGLITAZONE]
Activity (Rattus norvegicus [16]): Toxic
